Data: ChEMBL document CHEMBL4014338, “Discovery of Small Molecules as Multi-Toll-like Receptor Agonists with Proinflammatory and Anticancer Activities” (J Med Chem, 2017)

Key:
HeLa = assay: Cell cycle arrest in human HeLa cells assessed as accumulation at G2/M phase at 20 uM after 24 hrs by propidium iodide staining based flow cytometry (reference value: 17%); type: functional
Toll-like receptor 7 = target: T1, Toll-like receptor 7 (Homo sapiens, UniProt Q9NYK1); assay: Agonist activity at human TLR7 expressed in HEK293 cells assessed as induction of NF-kB activation-mediated SEAP production after 24 hrs by HTS assay; type: cell-based
T1 sequence (Q9NYK1 whole entry): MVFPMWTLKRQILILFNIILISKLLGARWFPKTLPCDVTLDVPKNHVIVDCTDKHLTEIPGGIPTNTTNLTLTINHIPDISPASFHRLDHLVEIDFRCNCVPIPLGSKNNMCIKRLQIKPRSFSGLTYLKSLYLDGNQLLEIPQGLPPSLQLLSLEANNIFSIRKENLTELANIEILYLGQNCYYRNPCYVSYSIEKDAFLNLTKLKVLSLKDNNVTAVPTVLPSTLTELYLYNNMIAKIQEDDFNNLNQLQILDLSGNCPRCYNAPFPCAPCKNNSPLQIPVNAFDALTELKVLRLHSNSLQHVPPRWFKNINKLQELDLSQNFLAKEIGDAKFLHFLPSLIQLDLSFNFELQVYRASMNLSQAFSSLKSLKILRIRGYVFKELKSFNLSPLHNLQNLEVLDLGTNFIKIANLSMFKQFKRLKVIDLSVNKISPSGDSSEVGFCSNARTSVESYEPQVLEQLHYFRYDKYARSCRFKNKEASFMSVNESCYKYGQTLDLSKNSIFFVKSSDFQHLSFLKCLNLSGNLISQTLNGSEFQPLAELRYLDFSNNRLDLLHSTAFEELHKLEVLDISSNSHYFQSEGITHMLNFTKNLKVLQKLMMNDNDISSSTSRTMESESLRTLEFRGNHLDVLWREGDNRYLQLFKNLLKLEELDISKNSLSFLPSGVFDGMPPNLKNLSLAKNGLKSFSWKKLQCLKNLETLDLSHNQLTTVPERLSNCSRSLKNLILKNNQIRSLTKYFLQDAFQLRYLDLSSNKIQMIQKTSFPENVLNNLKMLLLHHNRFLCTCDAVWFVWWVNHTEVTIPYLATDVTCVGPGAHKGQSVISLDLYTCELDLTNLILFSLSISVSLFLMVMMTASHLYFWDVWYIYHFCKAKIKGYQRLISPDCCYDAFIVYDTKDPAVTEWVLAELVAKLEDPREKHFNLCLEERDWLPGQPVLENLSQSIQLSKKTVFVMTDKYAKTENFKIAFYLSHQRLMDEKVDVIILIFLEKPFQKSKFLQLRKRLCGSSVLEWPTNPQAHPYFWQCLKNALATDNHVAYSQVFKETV
Summary of the method: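 Stable HEK293 lines expressing a single hTLR plus a SEAP reporter, grown in DMEM/10% FBS with selective antibiotics. Seeded at 5 × 10^4 cells/well for 24 h at 37 °C, then treated 24 h. Supernatant mixed with QUANTI-Blue, 1 h at 37 °C, OD 620 nm. Cognate agonists: Pam3CSK4 (TLR2), poly I:C (TLR3), LPS (TLR4), FLA-BS (TLR5), R848 (TLR7). EC50 as mean ± SD.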

O=[N+]([O-])c1ccc(COc2cc3c(cc2OCc2ccc([N+](=O)[O-])cc2)OC2(C=C3)CCOCC2)cc1
Activity (HeLa): 20% | EC50 (Toll-like receptor 7): > 100 µM
